Arbovirus inh: antivirals against arbovirus infection, primary screen, cell-based, full library, 10K replicate subset; arbovirus infection cell-based antiviral screen; inhibition, % at 10 µM; 0.37% of 200,000 active; AID 1251, 2008; in the data active = inhibition above about 30%
ABCB1 block: ABCB1 efflux pump inhibitors, primary screen, cell-based, multiplex, flow cytometry, ABCG2 counter-screen | CCRF-Adr cells, JC-1 efflux | inhibition, % at 6.6 µM | 0.067% of 190,000 active; in the data active = inhibition above about 40%;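 note: 0% = vehicle and 100% = reference inhibitor; higher value means more JC-1 retained so stronger ABCB1 efflux block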
ABCG2 block: ABCG2 efflux pump inhibitors, primary screen, multiplex with ABCB1, IgMXP3 cells, flow cytometry; 0.1% of 190,000 active; AID 1325, 2008; inhibition, % at 6.6 µM; JC-1 efflux; Broad substrate specificity ATP-binding cassette transporter ABCG2 (Homo sapiens), Q9UNQ0;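 active = inhibition above 80%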;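 note: 0% = DMSO and 100% = nicardipine control wells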
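material = IgMXP3 (ABCG2) plus far-red-tagged CCRF-Adr (ABCB1) cells | amount = 3 million cells/mL, equal mix of both lines | also added = JC-1 transporter substrate | dosing = one concentration, 6.6 µM final | schedule = 10 min at 25 °C | measured by = flow cytometric JC-1 green MFI at 530 nm | read-out basis = percent efflux inhibition, scaled nicardipine 100% to DMSO 0%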
Mdm2 ligase inh: MDM2-luciferase reporter signal enhancers, primary screen, MDM2 E3 ligase inhibitor project, cell-based, luminescence, 1536-well. signal enhancement, % at 5 µM. E3 ubiquitin-protein ligase Mdm2 (Homo sapiens), Q00987. cell-based MDM2 ubiquitination luciferase reporter, 2 h; 0 = plate control, 100 = twice control, blank-subtracted. 0.11% of 210,000 active;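 active = signal enhancement of 30% or more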;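 note: luminescence tracks abundance of the self-degrading MDM2-luciferase fusion protein; higher signal means inhibition of MDM2 E3 ligase activity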
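Test system: mammalian cells stably expressing self-ubiquitinating, self-degrading MDM2 E3–luciferase fusion; Amount: 2000 cells in each well; Medium: DMEM; Schedule: 4 h settle plus 2 h compound, 37 °C; Technique: SteadyLite luciferase luminescence after 15 min room-temperature reagent incubation; Benchmarks: plate control and blank wells.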
Rad51 HR inh: human RAD51 strand exchange inhibitors, primary screen, biochemical, fluorescence | DNA repair protein RAD51 homolog 1 (Homo sapiens), Q06609 | hRad51 DNA strand exchange, fluorescence dequenching | inhibition, % at 10 µM | 0.085% of 200,000 active | AID 1385, 2008;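 active = inhibition above 40% at the single screening dose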;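 note: 0% = DMSO control wells and 100% = blanks with heterologous ssDNA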
Target sequence (Q06609 whole entry, looked up): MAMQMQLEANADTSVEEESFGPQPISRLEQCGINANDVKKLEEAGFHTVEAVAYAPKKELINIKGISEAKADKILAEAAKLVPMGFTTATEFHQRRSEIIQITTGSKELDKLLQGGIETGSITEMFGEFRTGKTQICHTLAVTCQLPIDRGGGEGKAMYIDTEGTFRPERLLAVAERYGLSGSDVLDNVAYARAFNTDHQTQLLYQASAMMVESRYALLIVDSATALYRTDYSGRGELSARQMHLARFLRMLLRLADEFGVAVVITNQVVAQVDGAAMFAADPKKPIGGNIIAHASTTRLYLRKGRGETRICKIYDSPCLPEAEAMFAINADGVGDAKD
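material = hRad51 filaments on single-stranded DNA | reagent = Donor/quencher-labelled 47-bp dsDNA substrate | compound = 10 µM final, single point | schedule = strand-exchange reaction 15 min at room temperature | measured by = fluorescein emission 520 nm, excitation 485 nm | read-out basis = % inhibition versus plate control and blank means | benchmarks = plate controls and plate blanks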
An asterisk follows results filed as active; i = inactive; · = not tested or not shown; + = active, no number. A selection: hits, their analogues and other compounds. The true share with any hit is near 0.62%.

SMILES	Arbovirus inh	ABCB1 block	ABCG2 block	Mdm2 ligase inh	Rad51 HR inh
O=c1oc(-c2ccccc2)nc2sc3c(c12)CCCC3	32*	0	2	-13	-8
CC(C)Oc1ccc(C(=O)NC(=S)N2CCOCC2)cc1	3	0	0	53*	·
CN(C(=O)c1cccc(COc2ccc(Cl)cc2Cl)c1)c1ccccc1	-21	1	3	46*	·
O=C(O)CSc1nc(-c2ccc(Cl)cc2)nc2c1oc1ccccc12	35*	0	15	-3	·
Cc1ccc(C(=O)N/C(=C\c2ccco2)C(=O)NCc2cccnc2)cc1	5	1	2	-5	-13
CC(=O)Nc1ccc(SCC(=O)N(CCC#N)c2cc(C)cc(C)c2)cc1	49*	0	1	-10	-6
O=c1[nH]n2c(=O)c3c([nH]c2c1N=Nc1cccc(C(F)(F)F)c1)CCCC3	37*	0	0	·	1
CC1=NN(c2nc(-c3ccc(F)cc3)cs2)C(=O)C1	9	0	-1	-12	4
CCc1cc(C(=O)O)c(NC(=O)C(c2ccccc2)c2ccccc2)s1	35*	0	8	-15	4
CC(C)[C@H](NC(=O)CCCn1nnc2ccccc2c1=O)C(=O)O	·	·	·	-73	21
Cn1ccc(C(=O)NC(=S)N2CCSCC2)n1	·	·	·	-13	17
CN1CCN(c2ccccc2NC(=O)c2sc3ccccc3c2Cl)CC1	-16	11	11	-15	7
CCN1CCN(C(=O)CN(c2cc(OC)ccc2OC)S(C)(=O)=O)CC1	11	0	1	-22	4
COc1cc(/C=C2\SC(=O)N(c3ccc(Cl)cc3)C2=O)cc([N+](=O)[O-])c1O	57*	0	-2	-5	8
CCOC(=O)c1cnc(-c2ccccc2O)nc1Cl	14	1	3	9	·
COc1cc(CN2CCN(c3ccc(C)cc3)CC2)cc([N+](=O)[O-])c1O	2	0	1	-23	117*
O=c1[nH]n2c(=O)c3c([nH]c2c1N=Nc1cccc(Cl)c1)CCC3	34*	-1	-6	-3	·
O=C(/C=C/c1ccc(O)cc1)c1ccccc1	·	·	·	-16	·
O=C(Nc1ccccc1C(=O)O)c1ccc(Br)c(S(=O)(=O)NCc2ccccc2)c1	31*	-1	-2	-14	-183
CC1=NN(c2cccc(C(=O)O)c2)C(=O)/C1=C\C=C/c1ccccc1	-7	0	2	31*	9
O=C(c1cn(-c2ccccc2)nc1-c1cccs1)N1CCOCC1	6	1	5	33*	-8
Cc1ccc(C(=O)N/C(=C\c2cccs2)C(=O)NCc2cccnc2)cc1	30*	0	6	-3	4
COC(=O)c1cc2cc(Cl)ccc2nc1SC	·	·	·	-11	6
N#Cc1c2n(c3c(=S)nc[nH]c13)CCCCC2	31*	-6	0	-3	-9
COC(=O)CS(=O)(=O)c1ccsc1C(=O)Nc1ccc(F)cc1	-3	0	4	-7	0
SMILES	Arbovirus inh	ABCB1 block	ABCG2 block	Mdm2 ligase inh	Rad51 HR inh
Cc1c(C(=O)OCC(=O)NCC2CCCO2)cccc1[N+](=O)[O-] (configuration not stated)	6	0	5	-5	1
CN(c1ccccc1)c1ccc(/C=C(\CCC(=O)O)c2nc3ccccc3s2)cc1[N+](=O)[O-]	37*	-1	-1	-13	5
O=C(NCCCN1CCCC1=O)c1ccc2c(=O)n(-c3ccccc3F)c(=S)[nH]c2c1	-5	0	4	24	-3
Cc1cc(C)nc(NC(=O)c2ccc(COc3ccccc3Cl)cc2)c1	-27	-1	-1	-23	-63
CN(C)c1nnc(-c2ccc(Cl)cc2)o1	21	0	1	-10	-2
COc1ccc(-n2c(Cc3cccn3C)nnc2SCC(=O)Nc2cccc(Cl)c2)cc1	36*	0	3	-6	1
COc1cc(CN2CCN(c3cc(C)ccc3C)CC2)cc([N+](=O)[O-])c1O	·	·	·	·	6
CC(C)(C)N/C=C(\C#N)S(=O)(=O)c1ccc(Br)cc1	·	·	·	-8	-3
CN(CC1CCOCC1)C(=O)CC1C(=O)NCCN1C/C=C/c1ccccc1 (configuration not stated)	4	1	9	-7	-10
Oc1ccc(Nc2nc(NCC3CCCO3)c3ccccc3n2)cc1 (configuration not stated)	41*	1	7	-16	-6
O=C(Nc1cccc(NC(=O)c2cccs2)c1)c1ccco1	64*	0	0	-13	3
Cc1ccc(C2=CC(c3ccccc3)n3ncnc3N2)cc1 (configuration not stated)	·	·	·	·	-6
CCOc1ccc(OCC)c(NC(=O)CN(C)S(=O)(=O)c2cnc[nH]2)c1	-1	1	3	-6	-4
Clc1cccc(NCc2cn3cccnc3n2)c1	0	-1	13	-3	-3
COc1ccc(C2CC(C)=C(C#N)S(=O)(=O)C2C#N)cc1 (configuration not stated)	·	·	·	6	-12
O=C(CSc1nnc(-c2cccnc2)n1C1CCCCC1)NC1CCCCC1	-1	0	8	36*	-6
CCn1cc(C(=O)NCc2ccc3c(c2)OCO3)c(=O)c2cc(S(=O)(=O)N(C)C)ccc21	-2	-1	-10	-9	·
Cc1cccc(-c2nnn(Cc3nnc(NC(=O)c4ccccc4)s3)n2)c1	-3	0	1	-8	88*
CCOc1ccccc1NC(=O)c1ccc(S(=O)(=O)N(C)C)cc1	-2	1	6	-14	3
CCOC(=O)c1c(-c2ccc(C)o2)csc1NC(=S)NC(=O)c1ccccc1Br	47*	-6	-6	6	2
O=C1CC(c2cccc([N+](=O)[O-])c2)c2ccc3ccccc3c2N1 (configuration not stated)	36*	2	4	-52	-1
O=C(O)CCC1OC(=O)C(O)=C1c1ccccc1 (configuration not stated)	·	·	·	-16	-7
O=C(/C=C/c1ccc(N2CCC(c3ccccc3)=N2)cc1)c1ccccc1	-13	75*	81*	-10	i
CCN=c1scc(C)n1/N=C/c1cc(Br)c(O)c(Br)c1	31*	-1	-2	-5	·
CCOC(=O)C(C)Oc1cccc2c(=O)n(CC(=O)NCc3ccc(F)cc3)ccc12 (configuration not stated)	·	·	·	-5	·
CCOC(=O)CSc1nc2cc(C)ccc2cc1C#N	-5	0	5	-7	7
CCOC(=O)C1(C(=O)OCC)CC1c1ccccc1 (configuration not stated)	6	0	-1	-8	58*

Screening data: PubChem, several laboratories
